We go through 14 compounds from ChEMBL document CHEMBL1147759, “Substituted indanylacetic acids as PPAR-alpha-gamma activators” (Bioorg Med Chem Lett, 2006).

In data set [1] the target is T1, Peroxisome proliferator-activated receptor gamma (Homo sapiens, UniProt P37231).
T1 sequence (P37231 whole entry): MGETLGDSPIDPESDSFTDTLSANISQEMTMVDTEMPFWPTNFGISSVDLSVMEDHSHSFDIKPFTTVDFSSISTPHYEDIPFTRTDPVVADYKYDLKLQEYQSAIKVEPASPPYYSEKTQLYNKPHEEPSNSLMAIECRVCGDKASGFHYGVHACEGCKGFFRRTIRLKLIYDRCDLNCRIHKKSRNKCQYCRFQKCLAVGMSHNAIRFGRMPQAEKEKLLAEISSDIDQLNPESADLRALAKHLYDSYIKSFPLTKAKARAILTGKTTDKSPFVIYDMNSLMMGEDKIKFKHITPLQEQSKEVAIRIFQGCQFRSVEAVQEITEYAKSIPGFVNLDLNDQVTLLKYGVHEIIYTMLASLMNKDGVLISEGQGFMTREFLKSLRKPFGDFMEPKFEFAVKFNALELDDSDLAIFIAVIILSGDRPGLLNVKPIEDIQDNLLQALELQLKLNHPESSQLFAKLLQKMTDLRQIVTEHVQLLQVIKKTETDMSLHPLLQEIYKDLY
As to the kind of experiment: Activity against PPAR gamma in human by FRET assay.

Data set [2] has as its target T2, Peroxisome proliferator-activated receptor alpha (Homo sapiens, UniProt Q07869).
T2 sequence (Q07869 whole entry): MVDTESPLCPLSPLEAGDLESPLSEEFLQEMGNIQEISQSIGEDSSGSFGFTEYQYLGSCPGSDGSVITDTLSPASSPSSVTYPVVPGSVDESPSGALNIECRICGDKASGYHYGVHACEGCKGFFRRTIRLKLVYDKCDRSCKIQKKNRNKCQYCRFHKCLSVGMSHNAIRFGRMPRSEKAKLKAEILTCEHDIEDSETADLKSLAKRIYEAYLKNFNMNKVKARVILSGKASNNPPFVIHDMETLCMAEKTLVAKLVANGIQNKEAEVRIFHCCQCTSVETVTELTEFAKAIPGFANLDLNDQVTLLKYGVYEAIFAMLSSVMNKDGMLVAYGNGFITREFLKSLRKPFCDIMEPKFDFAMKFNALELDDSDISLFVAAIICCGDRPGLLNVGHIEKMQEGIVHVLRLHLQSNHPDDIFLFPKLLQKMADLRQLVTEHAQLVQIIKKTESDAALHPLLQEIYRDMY
As to the kind of experiment: Activity against PPAR alpha in human by FRET assay. The essentials: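 Human PPAR-α ligand-binding domain (GST-tagged), incubated with compound, europium-labelled anti-GST antibody, biotinylated CREB-binding protein co-activator and streptavidin-APC. Time-resolved FRET read with excitation at 340 nm and emission at 615 and 640 nm. EC50 taken as the mean of at least three experiments.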

Data set [3] is described as follows: Cmax in male db/db mice administered at 3 mg/kg, po. The format is ADME, organism-based. The settings on record: mouse, in vivo. The arrangement: dose 3 mg/kg, route oral.
A short description of data set [4]: Cmax in male hApoA1 transgenic mice administered at 3 mg/kg, po. To be noted: mouse, in vivo. The arrangement: dose 3 mg/kg, route oral. It counts as ADME, organism-based.
A short description of data set [5]: AUC in male db/db mice administered at 3 mg/kg, po. The format is ADME, organism-based. The settings on record: mouse, plasma. Set-up: dose 3 mg/kg, route oral.
A short description of data set [6]: AUC in male hApoA1 transgenic mice administered at 3 mg/kg, po. It counts as ADME, organism-based. The settings on record: mouse, plasma. The arrangement: dose 3 mg/kg, route oral.
For data set [7], the system named is Mus musculus. As to the kind of experiment: Decrease in blood glucose level in male db/db mice administered at 10 mg/kg, po. The format is functional. The arrangement: scale not given: the % may be the effect or the level left. The gist of the method:
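Given by oral gavage once daily for 14 days in 0.5% methylcellulose vehicle, with vehicle-dosed controls. After the last dose the mice were euthanized and blood was collected for glucose measurement. The decrease is expressed relative to vehicle.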

The test system of data set [8] is Mus musculus. As to the kind of experiment: Increase in serum HDL in male hApoA1 mice administered at 10 mg/kg, po. The format is functional. The essentials:
(§1)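 Male hApoA1 transgenic mice, n = 16 per group, had ad lib water and chow. They were dosed by oral gavage once daily for eight days in 0.5% methylcellulose vehicle, with vehicle controls. Serum lipid changes are compared with vehicle.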

Data set [9] relates to Mus musculus. As to the kind of experiment: Increase in serum HDL in male hApoA1 mice administered at 30 mg/kg, po. It counts as functional. The essentials: as §1
Data set [10] relates to Mus musculus. Put plainly: Decrease in serum triglyceride level in male hApoA1 mice administered at 10 mg/kg. Set-up: scale not given: the % may be the effect or the level left. It counts as functional. The essentials:
as §1

Data set [11] has as its system Mus musculus. As to the kind of experiment: Decrease in serum triglyceride level in male hApoA1 mice administered at 30 mg/kg. It counts as functional. The arrangement: scale not given: the % may be the effect or the level left. The gist of the method: as §1

The term EC50 denotes the midpoint of the concentration-response curve. Broadly, the Cmax is the peak of the concentration-time curve. Usually AUC stands for the area under the concentration-time curve, a measure of exposure.

`Cc1oc(-c2ccccc2)nc1CCOc1ccc2c(c1)CCC2C(CC(F)(F)F)C(=O)O` (configuration not stated): the EC50 in data set [1] is 0.177 µM; in data set [2] it was 5.79 µM.

In the case of `CC[C@H](C(=O)O)[C@@H]1CCc2cc(OCCc3nc(-c4ccc(C)cc4)oc3C)ccc21`, the values for the EC50 in data set [1] and in [2] were 0.03 µM and 0.078 µM, respectively. The Cmax in data set [3] turned out to be 2980 ng/mL; in data set [4], 2550 ng/mL. Moreover, the figures for the AUC in [5] and in data set [6] were 11600 ng·h/mL and 8060 ng·h/mL, respectively. In addition, the Activity with Mus musculus [7] is 45%; in the data set on Mus musculus [8] it was 15%; in the data set on Mus musculus [9] it was 30%; with Mus musculus [10], 45%; in the data set with Mus musculus [11], 60%.

As for `Cc1oc(-c2ccccc2)nc1CCOc1ccc2c(c1)CCC2C(C(=O)O)C(=O)O` (configuration not stated), the results for the EC50 in data set [1] and in data set [2] were 1.86 µM and more than 10 µM, respectively.

Regarding `CCCC(C(=O)O)C1CCc2cc(OCCc3nc(-c4ccccc4)oc3C)ccc21` (configuration not stated), the EC50 in data set [1] worked out at 0.052 µM; in [2], 3.89 µM.

As for `Cc1oc(-c2ccccc2)nc1CCOc1ccc2c(c1)CCC2C(C)(C)C(=O)O` (configuration not stated), the EC50 in [1] is 5.64 µM; in [2], 6 µM.

`Cc1oc(-c2ccccc2)nc1CCOc1ccc2c(c1)CCC2C(C(=O)O)c1ccccc1` (configuration not stated): the EC50 was determined as 9.56 µM in [1] and 7.26 µM in data set [2].

Take `CCOC(=O)C(C(=O)O)C1CCc2cc(OCCc3nc(-c4ccccc4)oc3C)ccc21` (configuration not stated): the EC50 is 0.068 µM in [1] and 0.308 µM in data set [2].

Regarding `Cc1oc(-c2ccccc2)nc1CCOc1ccc2c(c1)CCC2C(C(=O)O)C1CC1` (configuration not stated), the EC50 in data set [1] amounted to 0.16 µM; in data set [2], 0.795 µM.

With `Cc1oc(-c2ccccc2)nc1CCOc1ccc2c(c1)CCC2C(CCCc1ccccc1)C(=O)O` (configuration not stated), the figures for the EC50 in data set [1] and in [2] were 3.18 µM and more than 10 µM, respectively.

On to `CCC(C(=O)O)C1CCc2cc(OCCc3nc(-c4ccccc4)oc3C)ccc21` (configuration not stated), for which the concentration for a half-maximal effect (EC50) in data set [1] worked out at 0.042 µM; in [2], 0.141 µM.

On to `CCC(C(=O)O)C1CCc2cc(OCCc3nc(-c4ccc(F)cc4)oc3C)ccc21` (stereo in doubt), for which the 50% effective concentration (EC50) in [1] amounted to 0.154 µM; in [2] it was 0.037 µM.

As to `CCC(C(=O)O)C1CCc2cc(OCCc3nc(-c4ccc(Cl)c(Cl)c4)oc3C)ccc21` (stereo in doubt), the concentration giving a half-maximal response (EC50) in data set [1] was 0.131 µM; in data set [2], 0.029 µM.

Turning to `CCC(C(=O)O)C1CCc2cc(OCCc3nc(-c4ccc(F)cc4)oc3C)ccc21` (stereo in doubt; 54), the concentration giving a half-maximal response (EC50) stood at 0.059 µM in data set [1] and 0.137 µM in data set [2].

With `CCC(C(=O)O)C1CCc2cc(OCCc3nc(-c4ccc(Cl)c(Cl)c4)oc3C)ccc21` (stereo in doubt; 66), the EC50 in data set [1] is 0.094 µM; in [2] it was 0.091 µM.
